In ChEMBL document CHEMBL1142960, “Synthesis and structure-activity relationships for 2,4-dinitrobenzamide-5-mustards as prodrugs for the Escherichia coli nfsB nitroreductase in gene therapy” (J Med Chem, 2007):
In brackets after ≈: the same amount, converted by molar mass.

Assays:
V79 [1] = test: Selectivity ratio of IC50 for V79 NTR-ve cells to IC50 for V79 NTRpuro cells; assay type: functional, Cricetulus griseus
V79 [2] = test: Clonogenic survival of V79 NTRoua cells after 5 hrs by MCL assay; assay type: functional, Cricetulus griseus
V79 [3] = test: Clonogenic survival of 97% V79 NTRoua cells in co-cultures with 3% V79 NTRpuro cells after 5 hrs by MCL assay; assay type: functional, Cricetulus griseus
Summary of the method: (§1)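 Multicellular layer cocultures of 3% V79-NTRpuro activators and 97% V79oua NTR-ve targets (ouabain-resistant), exposed to prodrug for 5 h. MCLs were then trypsin-dissociated and plated in ouabain or puromycin selective media for clonogenic survival. C10 (10% survival) interpolated for activators and targets; AC/TC ratio derived. Mean with SEM or range over independent experiments.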

V79 [4] = test: Clonogenic survival ratio of 3% V79 NTRpuro cells to 97% V79 NTRoua cells in co-culture; assay type: functional, Cricetulus griseus; summary of the method: as §1
WiDr [5] = test: Antiproliferative activity against human WiDr NTRneo cells after 18 hrs; assay type: functional, cell-based
[6] = Antiproliferative activity against human wild type Skov3 NTR-ve cells after 18 hrs; assay type: functional, cell-based
[7] = Partition coefficient at pH 7.4 by shake-flask method; assay type: physicochemical; conditions: octanol/water
Summary of the method: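 Octanol-water partition coefficient by shake-flask at pH 7.4, reported with SEM.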

EMT6 [8] = test: Antiproliferative activity against mouse wild type EMT6 NTR-ve cells after 18 hrs; assay type: functional, cell-based; conditions: EMT6, 18 h
V79 [9] = test: Clonogenic survival of 3% V79 NTRpuro cells in co-cultures with 97% V79 NTRoua after 5 hrs by MCL assay; assay type: functional, Cricetulus griseus; summary of the method: as §1
[10] = Antiproliferative activity against human Skov3 NTRneo cells after 18 hrs; assay type: functional, cell-based; conditions: SK-OV-3, 18 h
EMT6 [11] = test: Selectivity ratio of IC50 for EMT6 NTR-ve cells to IC50 forEMT6 NTRpuro cells; assay type: functional, Mus musculus
V79 [12] = test: Antiproliferative activity against chinese hamster V79 NTRpuro cells after 18 hrs; assay type: functional, cell-based; conditions: Cricetulus griseus, V79, 18 h
EMT6 [13] = test: Antiproliferative activity against mouse EMT6 NTRpuro cells after 18 hrs; assay type: functional, cell-based; conditions: EMT6, 18 h
WiDr [14] = test: Selectivity ratio of IC50 for WiDr NTR-ve cells to IC50 for WiDr NTRneo cells; assay type: functional, Homo sapiens
[15] = Toxicity in ip dosed CD1 nude mouse in DMSO; assay type: organism-based; conditions: in vivo
Summary of the method: (§2)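 Maximum tolerated dose (MTD) determined in CD-1 nude mice after a single i.p. injection of prodrug, given in the vehicle named in each line.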

WiDr [16] = test: Antiproliferative activity against human wild type WiDr NTR-ve cells after 18 hrs; assay type: functional, cell-based
WiDr [17] = test: Antitumor activity against mixed human 10% WiDr NTRneo/ 90% WiDr tumor cells injected in CD1 nude mouse assessed as growth delay at 1000 umol/kg, ip in DMSO; assay type: functional
Summary of the method: (§3)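 WiDr-NTRneo tumours (100% NTR+ve, or 1:9 NTR+ve:NTR-ve mixtures) in CD-1 nude mice, given a single i.p. dose at MTD. Read-out is median growth delay to 15 mm mean diameter, plus tumours not palpable 100 days after treatment. Aziridine given at 200 µmol/kg as positive control in every experiment.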

V79 [18] = test: Antiproliferative activity against chinese hamster wild-type V79 NTR-ve cells after 18 hrs; assay type: functional, cell-based; conditions: Cricetulus griseus, V79, 18 h
[19] = Selectivity ratio of IC50 for Skov3 NTR-ve cells to IC50 for Skov3 NTRneo cells; assay type: functional, Homo sapiens
WiDr [20] = test: Antitumor activity against human 100% WiDr NTRneo tumor cells injected in CD1 nude mouse assessed as growth delay at 1000 umol/kg, ip in DMSO; assay type: functional; summary of the method: as §3
EMT6 [21] = test: Antitumor activity against mixed mouse EMT6/EMT6 NTRpuro cells injected in CD1 nude mouse assessed as cell kill at 1000 umol/kg, ip in DMSO after 18 hrs; assay type: functional
[22] = Solubility in alpha MEM; assay type: physicochemical
Summary of the method: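 Solubility (mM) in α-MEM with 5% fetal calf serum at ambient temperature, measured by HPLC.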

EMT6 [23] = test: Antitumor activity against mixed mouse EMT6/EMT6 NTRpuro cells injected in CD1 nude mouse assessed as cell kill at 133 umol/kg, ip in DMSO/PEG after 18 hrs; assay type: functional
WiDr [24] = test: Antitumor activity against human 100% WiDr NTRneo tumor cells injected in CD1 nude mouse assessed as growth delay at 133 umol/kg, ip in DMSO/PEG; assay type: functional; summary of the method: as §3
WiDr [25] = test: Antitumor activity against mixed human 10% WiDr NTRneo/ 90% WiDr tumor cells injected in CD1 nude mouse assessed as growth delay at 750 umol/kg, ip in DMSO; assay type: functional; summary of the method: as §3
[26] = Stability in alpha MEM at 37 degC after 24 hrs; assay type: physicochemical; conditions: read-out: Stability
Summary of the method: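 Percent parent compound remaining, by HPLC, after holding in α-MEM with 5% fetal calf serum at 37 °C for 24 h.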

[27] = Toxicity in ip dosed CD1 nude mouse in DMSO/PEG; assay type: organism-based; conditions: in vivo; summary of the method: as §2
WiDr [28] = test: Antitumor activity against human 100% WiDr NTRneo tumor cells injected in CD1 nude mouse assessed as growth delay at 1780 umol/kg, ip in DMSO; assay type: functional; summary of the method: as §3
WiDr [29] = test: Antitumor activity against mixed human 10% WiDr NTRneo/ 90% WiDr tumor cells injected in CD1 nude mouse assessed as growth delay at 1780 umol/kg, ip in DMSO; assay type: functional; summary of the method: as §3
EMT6 [30] = test: Antitumor activity against mixed mouse EMT6/EMT6 NTRpuro cells injected in CD1 nude mouse assessed as cell kill at 1780 umol/kg, ip in DMSO after 18 hrs; assay type: functional

| SMILES | Ratio IC50 (V79 [1]) | Activity (V79 [2]) | Activity (V79 [3]) | Ratio (V79 [4]) | IC50 (WiDr [5]) | IC50 [6] | logD [7] | IC50 (EMT6 [8]) | Activity (V79 [9]) | IC50 [10] | Ratio IC50 (EMT6 [11]) | IC50 (V79 [12]) | IC50 (EMT6 [13]) | Ratio IC50 (WiDr [14]) | MTD [15] | IC50 (WiDr [16]) | IC50 (V79 [18]) | Ratio IC50 [19] | solubility [22] | remaining at 24 h [26] | other results |
| --- | --- | --- | --- | --- | --- | --- | --- | --- | --- | --- | --- | --- | --- | --- | --- | --- | --- | --- | --- | --- | --- |
| CS(=O)(=O)OCCN(CCCl)c1cc(C(N)=O)c([N+](=O)[O-])cc1[N+](=O)[O-] | 1060 | >1000 µM | 33 µM | 0.16 | 0.7 µM | 522 µM | 0.42 | 211 µM | 5.3 µM | 0.78 µM | 942 | 0.55 µM | 0.3 µM | 442 | 1000 µmol/kg | 246 µM | 504 µM | 697 |  |  | Activity (WiDr [17]): 38 days; Activity (WiDr [20]): >80 days; LCK (EMT6 [21]): >3.82 |
| CS(=O)(=O)c1cc([N+](=O)[O-])c(C(N)=O)cc1N(CCBr)CCBr | 508 | >100 µM | 16 µM |  | 0.58 µM | 86 µM | 1.02 | 39 µM | 5.5 µM | 0.4 µM | 490 | 0.16 µM | 0.09 µM | 74 | 750 µmol/kg | 37 µM | 80 µM | 265 | 70 µM (≈ 33.1 µg/mL) | 63% | LCK (EMT6 [23]): 2.24; Activity (WiDr [24]): >83 days; Activity (WiDr [25]): 36 days; MTD [27]: 133 µmol/kg |
| CS(=O)(=O)OCCN(CCBr)c1cc(C(N)=O)c([N+](=O)[O-])cc1[N+](=O)[O-] | 1260 | >250 µM | 10 µM | 0.2 | 0.22 µM | 135 µM | 0.49 | 76 µM | 2 µM | 0.19 µM | 1510 | 0.11 µM | 0.05 µM | 387 | 1780 µmol/kg | 80 µM | 133 µM | 715 | 230 µM (≈ 105 µg/mL) | 71% | Activity (WiDr [28]): >82 days; Activity (WiDr [29]): 26 days; LCK (EMT6 [30]): >3.61 |
